Plk1 PBD FP: Plk1 polo box domain binding inhibitors, primary screen, biochemical, fluorescence polarization; Plk1 PBD phosphopeptide binding; inhibition, %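 (tested at about 20 µM)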; actives 0.13% (n = 97,000); AID 693, 2007; in the data active = inhibition above about 34%, passing the limit was not always enough
EphB4 ephrin blk: EphB4-ephrin-B2 interaction antagonists, primary screen, biochemical, TNYL-RAW peptide probe, fluorescence polarization; AID 720, 2007; inhibition, % at 7 µM; EphB4 LBD / TNYL-RAW-Alexa532 peptide; Ephrin type-B receptor 4 (Homo sapiens), P54760; actives 0.15% (n = 97,000);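 active = inhibition above the screen-wide mean inhibition plus 3 SD, cut at about 15% in these data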;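 also: 0% = DMSO wells and 100% = excess unlabeled TNYL-RAW peptide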
Target sequence (P54760 whole entry, looked up, the tested form may be a part): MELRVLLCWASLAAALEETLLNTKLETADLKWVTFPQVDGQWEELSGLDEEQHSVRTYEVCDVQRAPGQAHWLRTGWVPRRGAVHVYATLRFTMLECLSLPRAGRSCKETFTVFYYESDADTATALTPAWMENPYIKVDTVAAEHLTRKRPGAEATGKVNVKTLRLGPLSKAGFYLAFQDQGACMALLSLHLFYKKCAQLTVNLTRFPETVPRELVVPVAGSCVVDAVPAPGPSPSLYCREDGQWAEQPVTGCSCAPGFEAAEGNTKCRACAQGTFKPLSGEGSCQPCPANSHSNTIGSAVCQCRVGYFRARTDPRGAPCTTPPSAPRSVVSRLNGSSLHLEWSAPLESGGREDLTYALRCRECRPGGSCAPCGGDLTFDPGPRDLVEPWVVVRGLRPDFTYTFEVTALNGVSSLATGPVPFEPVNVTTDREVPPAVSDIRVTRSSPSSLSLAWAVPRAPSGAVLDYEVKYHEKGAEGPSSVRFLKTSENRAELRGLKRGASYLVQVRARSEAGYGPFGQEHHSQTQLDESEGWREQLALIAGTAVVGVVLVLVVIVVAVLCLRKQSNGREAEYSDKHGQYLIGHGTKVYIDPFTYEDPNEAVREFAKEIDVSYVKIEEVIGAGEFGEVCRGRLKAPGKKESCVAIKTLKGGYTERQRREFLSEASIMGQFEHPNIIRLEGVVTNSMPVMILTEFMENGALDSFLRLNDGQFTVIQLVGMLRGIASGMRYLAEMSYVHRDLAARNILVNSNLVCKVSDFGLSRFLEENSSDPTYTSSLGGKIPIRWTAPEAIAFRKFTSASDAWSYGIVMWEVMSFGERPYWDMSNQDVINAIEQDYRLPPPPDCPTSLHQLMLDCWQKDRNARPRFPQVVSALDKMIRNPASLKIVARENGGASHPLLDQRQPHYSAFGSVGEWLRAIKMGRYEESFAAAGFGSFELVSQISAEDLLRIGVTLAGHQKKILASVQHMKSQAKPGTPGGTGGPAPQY
PLK1 kinase inh: human PLK1 kinase inhibitors, primary screen, biochemical, TR-FRET. recombinant PLK1 kinase, TR-FRET peptide phosphorylation. inhibition, % at 10 µM. actives 0.53% (n = 97,000). AID 619, 2007;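 active = inhibition of 50% or more in the single-concentration screen; inactive = inhibition below 50%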;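 also: 0% = DMSO max control and 100% = H-89 dihydrochloride min control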
PostGolgi yeast: phenotypic screen on post-Golgi transport, primary screen; AID 739, 2007; post-Golgi transport phenotypic cell assay; inhibition, % at 10 µM; actives 0.9% (n = 98,000);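 also: yeast cells grown in 1536-well plates; yeast grown about 18 h at 30C before absorbance read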
PostGolgi ctrl: growth inhibition of yeast control strain, primary screen, counter-screen for post-Golgi transport modulator project. efflux-deficient yeast background strain, growth absorbance A615, 16 h. inhibition, % at 10 µM. actives 5% (n = 98,000)
HIV Rev-RRE inh: HIV-1 Rev-RRE binding inhibitors, primary screen, biochemical, FRET, protein-RNA interaction; Rev peptide-RRE RNA binding; inhibition, % at 8 µM; actives 0.79% (n = 97,000);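 active = inhibition above the screen-wide mean plus 3 SD, cut at about 35% in these data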;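 also: 0% = median DMSO wells and 100% = median Neomycin B control wells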
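Assay system: Rev peptide and RRE RNA, both fluorescently labelled; times: 5 min preincubation and 15 min binding, 25 °C; detection: FRET, ex 480 nm, em 540 and 671 nm; read-out basis: % inhibition from 671/540 nm acceptor-to-donor ratio, scaled between controls; benchmarks: DMSO low control, neomycin B high control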
* = called active by the depositor; x = no result shown. Hits are enriched below; roughly 6.4% of the tested compounds scored in any of these assays. Rule as the data show it, unless noted: active = inhibition above about 30%; inactive = the rest.

SMILES	Plk1 PBD FP	EphB4 ephrin blk	PLK1 kinase inh	PostGolgi yeast	PostGolgi ctrl	HIV Rev-RRE inh
Clc1ccc(C2=Nn3c(nnc3-c3n[nH]c4c3CCC4)SC2)cc1Cl	-4.5	3.1	-7.1	14.2	38.4*	8.9
CC(C)c1nnc(NC(=O)C2CCN(c3nc4ccccc4s3)CC2)s1	x	x	x	5.3	33.6*	x
O=C(C1=C(O)C(=O)N(c2ncccn2)C1c1cccc(Cl)c1)c1ccco1 (centres undefined)	17.7	5.6	-3.7	-2.5	-2.1	36.2*
CC(C)NC(=O)c1onc(CSc2cccc(Cl)c2)c1C(=O)O	5.6	-3.5	-7.1	2.2	2.9	-1.1
CC(C)OCCCNC(=O)c1cc2c(=O)n(C)c3ccccc3c2n1C	19.1	1.9	-4.8	3.0	31.7*	4.7
COCC(C)n1c(C)cc(C(=O)COC(=O)c2ccc(N3CCCC3=O)cc2)c1C (centres undefined)	-20.6	-8.3	-13.6	-4.5	7.8	0.8
CCN(CC)C(=O)c1cc2sc3ccccc3c2s1	-6.9	-4.2	-7.5	-6.9	30.4*	2.0
Cc1nc2c(-c3ccc(F)cc3)c(C)nn2c(C)c1CCC(=O)N1CCN(c2ccc(F)cc2)CC1	5.9	3.1	-12.0	-12.8	25.7	1.8
COc1ccc(C(=O)Nc2nc(-c3cccs3)cs2)cc1	11.3	-2.2	-5.4	1.1	16.3	13.8
CCCOc1ccc(-c2cnc(N)s2)cc1	-3.4	-9.3	-5.5	-6.5	8.0	7.2
CCN(Cc1ccccc1)C(=O)CSc1nc(C)cc(C)c1C#N	-11.6	-1.3	-10.5	9.8	34.8*	8.9
O=C(Nc1c(C(=O)Nc2cccc3ccccc23)cnn1-c1ccccc1)c1ccco1	20.7	-1.1	-18.6	x	x	-2.1
O=C(Cc1nc2ccccc2[nH]1)NCc1ccco1	20.2	6.2	-10.5	0.3	20.9	14.4
CCOC(=O)N1CCN(C(=O)Nc2ccc(Cl)cc2)CC1	-9.9	-7.4	-17.8	-4.5	35.7*	1.0
O=c1cc(-c2ccccc2)nc(N2CCN(Cc3ccccc3)CC2)[nH]1	-4.7	5.0	5.5	12.9	38.9*	0.3
Cc1ccc(-c2noc(CSc3nnnn3C3CCCCC3)n2)cc1	20.2	3.0	-15.9	-6.8	39.6*	14.2
Cc1ccccc1Cn1c(Cc2ccccc2)nc2ccccc21	-3.9	-2.9	-14.4	-12.3	34.4*	14.3
O=C1CN(C(=O)c2ccccc2)c2ccccc2N1	1.1	-5.1	-7.6	-4.4	19.1	5.1
CC1(C)CC(=O)c2sc(NC(=O)c3ccc4ncsc4c3)nc2C1	18.0	5.8	-17.4	-5.6	2.9	8.5
Cc1ccc(NC(C(N)=O)c2c(C)[nH]c(=O)[nH]c2=O)cc1 (centres undefined)	0.2	-7.3	-4.8	3.8	7.7	-2.2
CC(C)(C)CC(=O)NC(=S)N1CCCCCC1	-0.4	0.7	-1.1	1.3	8.9	6.1
CCCCNc1c2c(nc3c(-c4ccccc4)c(C)nn13)CCC2	-9.6	-2.6	-2.3	4.0	16.1	0.8
CCC(C)Nc1c2c(nc3c(-c4ccccc4)c(C)nn13)CCC2 (centres undefined)	-9.6	-1.1	-10.5	-5.4	38.9*	4.8
Cc1nc2sc(C(c3ccccc3)N3CCN(c4ccccc4F)CC3)c(O)n2n1 (centres undefined)	-5.7	7.8	-7.0	6.7	2.8	7.8
COc1ccc(Cc2nn3c(-c4ccccc4Br)nnc3s2)cc1	-9.6	2.6	0.0	1.5	44.8*	11.1
SMILES	Plk1 PBD FP	EphB4 ephrin blk	PLK1 kinase inh	PostGolgi yeast	PostGolgi ctrl	HIV Rev-RRE inh
Cc1cc(NC(=O)c2ccccc2F)n(-c2nc3ccccc3[nH]2)n1	-17.0	8.9	-6.6	-3.3	17.2	7.3
FC(F)(F)c1cc(C(F)(F)F)c2ccc(Oc3ccccc3)nc2n1	4.4	-7.2	-4.5	12.9	0.7	17.5
C=C(C)c1cccc(C(C)(C)NC(=O)Nn2cnnc2)c1	14.1	9.8	-1.8	-7.9	8.6	8.8
O=C1C2C3C=CC(C4CC34)C2C(=O)N1/N=C/c1ccc(-c2ccc(F)cc2[N+](=O)[O-])o1 (centres undefined)	-11.3	0.7	-32.2	-2.2	9.6	41.8*
COc1ccc(N(C(=O)c2ccco2)S(=O)(=O)c2cccs2)cc1	-2.1	-0.4	-15.8	21.4	10.7	0.8
Cc1ccc(N=C(NOCc2ccc(Cl)cc2Cl)c2nonc2N)c(C)c1	2.9	-4.5	-5.1	-4.6	26.7	13.6
O=S(=O)(NCC(c1cccnc1)N1CCN(c2ccccc2)CC1)c1cc(F)ccc1F (centres undefined)	-9.5	-7.8	-9.1	94.5*	74.9*	9.5
NCCCC(=O)N1c2ccccc2Sc2ccccc21	6.3	-2.8	65.6*	2.2	12.7	-8.6
O=C(O)C1CC(=O)N(c2ccc(Br)cc2)C1 (centres undefined)	23.4	-6.2	-7.5	-7.3	42.5*	4.2
O=C(c1ccccc1)C(CCC(CN1CCOCC1)C(=O)c1ccccc1)CN1CCOCC1 (centres undefined)	6.2	-0.6	0.5	-1.1	41.1*	12.4
Cc1cc(C)cc(N(CC(=O)NCc2ccco2)S(=O)(=O)c2c(C)noc2C)c1	-26.8	-3.6	-8.7	5.7	18.9	7.0
COc1ccc(C(=O)Nc2ccc(S(=O)(=O)NC(C)=O)cc2)cc1	34.8	-8.5	-4.4	-7.8	36.0*	4.2
CC(O)C1CCC2C3CC[C@H]4CC(O)CCC4(C)C3CC3(OCCO3)C12C (some centres undefined)	-10.1	3.6	-10.2	11.4	32.8*	-2.0
CN1CCCN(C(=O)c2cc(=O)[nH]c3ccccc23)c2nc3ccccc3nc21	-6.8	2.3	-7.2	0.0	8.1	3.8
COc1ccccc1-c1nc(C#N)c(N2CCCCCC2)o1	10.4	-10.4	-8.1	-9.8	42.1*	12.3
CCC1(O)c2ccccc2-c2ncccc21 (centres undefined)	-2.3	0.7	-3.2	-5.9	-3.5	5.6
CCOc1ccccc1N(C(=O)c1ccco1)C(C(=O)NC1CCCC1)c1cccnc1 (centres undefined)	17.9	4.1	-11.6	-1.4	3.1	5.4
Cn1nc(-c2ccccc2)c(C(=O)Nc2ccc(C(F)(F)F)cc2)c1Cl	20.6	0.7	-8.6	-6.2	7.2	10.8
COc1ccc(OC)c(NC(=O)c2ccccc2NS(=O)(=O)c2cccc3cccnc23)c1	8.0	3.3	-10.7	-8.6	4.0	6.0
CCOC(=O)N1CCN(c2ccc(S(=O)(=O)N(Cc3ccccc3)Cc3ccccc3)cn2)CC1	-17.3	-4.2	-6.8	34.2*	-4.3	-0.4

Source: PubChem BioAssay (several laboratories)
